What is called IC50 is the concentration that inhibits the measured activity by half. As a reminder, the inhibition is the drop in the measured response relative to a control, in per cent.

This is an account of results in ChEMBL document CHEMBL4033795, “Design, Synthesis, and Structure-Activity Relationship Study of 2-Oxo-3,4-dihydropyrimido[4,5- d]pyrimidines as New Colony Stimulating Factor 1 Receptor (CSF1R) Kinase Inhibitors” (J Med Chem, 2018).

Bounds are passed on as bounds.

The target in data set [1] is Macrophage colony-stimulating factor 1 receptor (Homo sapiens, UniProt P07333). The data set is described as follows: Inhibition of recombinant human His-tagged CSF1R cytoplasmic domain (538 to 910 residues) expressed in baculovirus using tyr4 peptide as substrate after 1 hr by FRET-based Z'-Lyte assay. A digest of the protocol:
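Z′-Lyte FRET assay with CSF1R or EGFR and 2 μM Tyr4 peptide substrate in 1× kinase buffer. ATP was supplied as a 100 μM solution, a stock and not the final concentration. Compounds were 3-fold serially diluted in DMSO. Reaction ran 1 h at room temperature, followed by 1 h development and a stop reagent. Phospho-peptide, no-ATP and DMSO controls were included. IC50 by curve fitting; mean of at least three independent experiments.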

The next data set concerns Rattus norvegicus. The data set is described as follows: Apparent clearance in Sprague-Dawley rat at 25 mg/kg administered via oral gavage measured up to 72 hrs by LC/MS analysis. It is filed as ADME, organism-based. As to conditions: in vivo, iv, 5 mg/kg, in the assay text read “5 mg/kg administered intravenously” for “25 mg/kg administered via oral gavage”. The method in brief:
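Male Sprague-Dawley rats, 4–6 weeks old, acclimatised 1 week, were dosed iv at 5 mg/kg or by oral gavage at 25 mg/kg. Vehicle was 2% DMSO, 4% EtOH, 4% castor oil, 90% H2O. Blood was drawn by orbital sinus puncture from 2 min to 72 h into heparinized tubes. Plasma was assayed by LC/MS with propranolol as internal standard. Three animals per group.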

Data set [2] addresses Receptor-type tyrosine-protein kinase FLT3 (Homo sapiens, UniProt P36888). Nature of the data set: Inhibition of recombinant human His-tagged FLT3 (564 to 958 residues) expressed in baculovirus using poly (Glu,Tyr) as substrate after 2 hrs by PK-Light ATP assay.
The target of data set [3] is Fibroblast growth factor receptor 3 (Homo sapiens, UniProt P22607). Nature of the data set: Inhibition of cytoplasmic recombinant human His-tagged FGFR3 (399 to 806 residues) expressed in baculovirus using tyr4 peptide as substrate after 1 hr by FRET-based Z'-Lyte assay.
In data set [4] the target is Ephrin type-A receptor 8 (Homo sapiens) (UniProt P29322). Nature of the data set: Inhibition of recombinant human EPHA8 (Q608 to C920 residues) expressed in bacterial expression system at 100 nM by KINOMEscan assay relative to control.
Data set [5] deals with T1, Macrophage colony-stimulating factor 1 receptor (Mus musculus) (UniProt P09581).
T1 sequence (whole entry): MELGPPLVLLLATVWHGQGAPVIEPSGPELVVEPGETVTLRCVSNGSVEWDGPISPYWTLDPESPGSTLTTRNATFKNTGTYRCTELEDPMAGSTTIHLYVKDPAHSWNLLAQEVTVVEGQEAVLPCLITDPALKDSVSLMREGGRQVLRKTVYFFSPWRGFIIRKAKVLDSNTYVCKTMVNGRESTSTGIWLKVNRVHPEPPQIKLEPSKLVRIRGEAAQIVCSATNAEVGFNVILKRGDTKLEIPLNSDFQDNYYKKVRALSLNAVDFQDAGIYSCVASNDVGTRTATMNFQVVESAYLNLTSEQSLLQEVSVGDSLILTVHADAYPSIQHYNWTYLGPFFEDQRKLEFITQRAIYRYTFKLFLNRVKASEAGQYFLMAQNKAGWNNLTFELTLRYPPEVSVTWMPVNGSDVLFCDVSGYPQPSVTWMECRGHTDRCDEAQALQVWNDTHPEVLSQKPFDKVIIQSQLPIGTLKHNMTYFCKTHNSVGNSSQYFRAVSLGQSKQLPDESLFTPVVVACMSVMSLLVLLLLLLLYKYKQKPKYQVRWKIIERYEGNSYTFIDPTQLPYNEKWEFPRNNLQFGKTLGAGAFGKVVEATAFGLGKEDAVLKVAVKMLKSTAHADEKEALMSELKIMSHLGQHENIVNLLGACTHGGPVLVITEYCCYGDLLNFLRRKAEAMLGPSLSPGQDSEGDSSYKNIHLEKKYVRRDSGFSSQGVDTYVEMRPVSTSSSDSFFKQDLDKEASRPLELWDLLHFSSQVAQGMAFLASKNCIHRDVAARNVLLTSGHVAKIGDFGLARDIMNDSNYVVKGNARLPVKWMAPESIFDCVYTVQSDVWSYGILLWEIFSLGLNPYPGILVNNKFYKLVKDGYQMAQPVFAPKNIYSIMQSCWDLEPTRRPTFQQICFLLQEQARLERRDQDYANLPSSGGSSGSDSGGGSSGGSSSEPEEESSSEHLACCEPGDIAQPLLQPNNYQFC
Nature of the data set: Inhibition of CSF1R phosphorylation in mouse RAW264.7 cells at 80 nM preincubated for 6 hrs followed by CSF1 stimulation for 20 mins by Western blot analysis relative to control. It is filed as cell-based. A digest of the protocol: (§1)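 RAW264.7 cells were seeded, incubated overnight and treated 6 h with graded compound concentrations, then stimulated 20 min with CSF-1 (50 ng/mL). Lysates were run on 8−12% SDS-PAGE and immunoblotted for p-CSF1R (Tyr723), CSF1R, p-AKT, AKT and GAPDH. Bands were quantified and normalized to GAPDH. Mean ± SEM of at least three experiments.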
(A western blot detects proteins with antibodies after separation by electrophoresis.)

Data set [6] concerns the target T1, Macrophage colony-stimulating factor 1 receptor (Mus musculus). Nature of the data set: Inhibition of CSF1R phosphorylation in mouse RAW264.7 cells assessed as reduction in AKT phosphorylation at 80 nM preincubated for 6 hrs followed by CSF1 stimulation for 20 mins by Western blot analysis relative to control. Format: cell-based. A digest of the protocol:
as §1

Data set [7] relates to RAW264.7. Nature of the data set: Downregulation of MMP9 mRNA expression in mouse RAW264.7 cells after 48 hrs by qRT-PCR analysis relative to DMSO. Format: functional, cell-based. The method in brief:
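RAW264.7 macrophages were treated 48 h with compound at 0.08, 0.4 or 2.0 μM, or DMSO vehicle. Total RNA was extracted with TRIzol and transcripts were quantified by qRT-PCR using gene-specific primers. Run three times, each in triplicate.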

In data set [8] the test system is RAW264.7. Nature of the data set: Inhibition of protumorigenic potential of mouse RAW264.7 cells assessed as abrogation of human LNCAP cell growth enhancement of macrophages at 0.016 uM co-cultured for 48 hrs by CCK8 assay relative to control. Format: functional. The note with it: RAW264.7, 48 h. A digest of the protocol: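 LNCaP cells, (2−4) × 10^5, were seeded in the lower transwell chamber. After 2 h, (1−2) × 10^6 RAW264.7 cells were added in a 0.4 μm insert. Compound at 0.016–2.0 μM was added to the top chamber and cells were cocultured 48 h at 37 °C. LNCaP cells were then imaged and counted by CCK8. Run three times, each in triplicate.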
Background: Tetrazolium assays rely on reduction of a dye to a coloured formazan, in cell work by metabolically active cells.

The species named for data set [9] is Homo sapiens. The data set is described as follows: Selectivity ratio of IC50 for recombinant cytoplasmic human His-tagged KIT expressed in baculovirus to IC50 for recombinant human His-tagged CSF1R cytoplasmic domain (538 to 910 residues) expressed in baculovirus.
Data set [10] is filed under the species Homo sapiens. The data set is described as follows: Selectivity ratio of IC50 for recombinant cytoplasmic human GST-tagged PDGFRalpha expressed in baculovirus to IC50 for recombinant human His-tagged CSF1R cytoplasmic domain (538 to 910 residues) expressed in baculovirus.
The species named for data set [11] is Homo sapiens. Nature of the data set: Selectivity ratio of IC50 for recombinant human PDGFRbeta expressed in baculovirus to IC50 for recombinant human His-tagged CSF1R cytoplasmic domain (538 to 910 residues) expressed in baculovirus.

Chain of Fibroblast growth factor receptor 3 (P22607 whole entry, the tested form may be a part): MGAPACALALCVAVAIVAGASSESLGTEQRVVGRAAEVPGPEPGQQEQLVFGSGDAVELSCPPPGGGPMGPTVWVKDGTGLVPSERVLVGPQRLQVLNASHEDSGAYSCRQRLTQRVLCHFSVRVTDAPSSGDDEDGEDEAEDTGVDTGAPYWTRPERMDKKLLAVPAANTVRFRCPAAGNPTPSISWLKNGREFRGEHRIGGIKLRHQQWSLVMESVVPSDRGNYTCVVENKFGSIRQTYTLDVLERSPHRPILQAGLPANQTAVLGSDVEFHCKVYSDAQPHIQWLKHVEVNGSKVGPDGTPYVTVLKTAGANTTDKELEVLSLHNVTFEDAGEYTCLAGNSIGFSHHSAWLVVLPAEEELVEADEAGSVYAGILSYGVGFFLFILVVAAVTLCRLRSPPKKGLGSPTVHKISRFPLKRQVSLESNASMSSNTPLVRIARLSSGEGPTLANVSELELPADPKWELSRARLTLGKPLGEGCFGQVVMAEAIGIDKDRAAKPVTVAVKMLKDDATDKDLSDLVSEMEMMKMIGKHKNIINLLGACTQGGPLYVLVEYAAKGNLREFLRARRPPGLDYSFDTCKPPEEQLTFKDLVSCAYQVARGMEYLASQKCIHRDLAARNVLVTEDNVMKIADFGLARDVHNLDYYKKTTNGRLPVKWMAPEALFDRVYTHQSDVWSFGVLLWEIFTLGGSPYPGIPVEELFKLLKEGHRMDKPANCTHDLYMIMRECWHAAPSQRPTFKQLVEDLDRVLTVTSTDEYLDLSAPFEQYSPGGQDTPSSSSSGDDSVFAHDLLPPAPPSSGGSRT
Chain of Ephrin type-A receptor 8 (Homo sapiens) (P29322 whole entry, the tested form may be a part): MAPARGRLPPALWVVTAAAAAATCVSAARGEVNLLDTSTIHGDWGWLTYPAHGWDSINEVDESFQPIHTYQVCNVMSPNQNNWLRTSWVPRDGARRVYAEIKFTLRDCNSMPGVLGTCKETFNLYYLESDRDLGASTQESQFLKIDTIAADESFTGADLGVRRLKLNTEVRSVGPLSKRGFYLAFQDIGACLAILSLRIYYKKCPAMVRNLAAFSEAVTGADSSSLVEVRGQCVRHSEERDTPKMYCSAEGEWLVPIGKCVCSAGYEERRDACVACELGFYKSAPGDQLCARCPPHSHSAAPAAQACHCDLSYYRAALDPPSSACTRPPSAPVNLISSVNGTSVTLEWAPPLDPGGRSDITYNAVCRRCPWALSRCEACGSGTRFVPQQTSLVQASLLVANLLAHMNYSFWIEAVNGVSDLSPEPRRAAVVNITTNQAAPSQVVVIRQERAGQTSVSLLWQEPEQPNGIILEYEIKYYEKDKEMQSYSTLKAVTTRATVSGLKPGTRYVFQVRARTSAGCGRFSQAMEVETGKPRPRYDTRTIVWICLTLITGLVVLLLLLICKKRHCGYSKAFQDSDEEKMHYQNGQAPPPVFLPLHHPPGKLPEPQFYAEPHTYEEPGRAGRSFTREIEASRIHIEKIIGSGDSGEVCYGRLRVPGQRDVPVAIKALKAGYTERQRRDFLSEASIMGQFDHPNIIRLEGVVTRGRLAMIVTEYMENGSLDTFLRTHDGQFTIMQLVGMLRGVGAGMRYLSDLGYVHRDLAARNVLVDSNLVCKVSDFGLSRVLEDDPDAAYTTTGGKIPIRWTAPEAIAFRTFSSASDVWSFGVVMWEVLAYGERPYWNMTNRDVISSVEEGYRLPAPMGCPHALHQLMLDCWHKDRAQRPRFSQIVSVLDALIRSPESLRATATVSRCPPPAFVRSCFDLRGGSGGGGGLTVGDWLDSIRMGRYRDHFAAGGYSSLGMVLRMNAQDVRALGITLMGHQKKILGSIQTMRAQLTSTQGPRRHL
Chain of Macrophage colony-stimulating factor 1 receptor (P07333 whole entry, the tested form may be a part): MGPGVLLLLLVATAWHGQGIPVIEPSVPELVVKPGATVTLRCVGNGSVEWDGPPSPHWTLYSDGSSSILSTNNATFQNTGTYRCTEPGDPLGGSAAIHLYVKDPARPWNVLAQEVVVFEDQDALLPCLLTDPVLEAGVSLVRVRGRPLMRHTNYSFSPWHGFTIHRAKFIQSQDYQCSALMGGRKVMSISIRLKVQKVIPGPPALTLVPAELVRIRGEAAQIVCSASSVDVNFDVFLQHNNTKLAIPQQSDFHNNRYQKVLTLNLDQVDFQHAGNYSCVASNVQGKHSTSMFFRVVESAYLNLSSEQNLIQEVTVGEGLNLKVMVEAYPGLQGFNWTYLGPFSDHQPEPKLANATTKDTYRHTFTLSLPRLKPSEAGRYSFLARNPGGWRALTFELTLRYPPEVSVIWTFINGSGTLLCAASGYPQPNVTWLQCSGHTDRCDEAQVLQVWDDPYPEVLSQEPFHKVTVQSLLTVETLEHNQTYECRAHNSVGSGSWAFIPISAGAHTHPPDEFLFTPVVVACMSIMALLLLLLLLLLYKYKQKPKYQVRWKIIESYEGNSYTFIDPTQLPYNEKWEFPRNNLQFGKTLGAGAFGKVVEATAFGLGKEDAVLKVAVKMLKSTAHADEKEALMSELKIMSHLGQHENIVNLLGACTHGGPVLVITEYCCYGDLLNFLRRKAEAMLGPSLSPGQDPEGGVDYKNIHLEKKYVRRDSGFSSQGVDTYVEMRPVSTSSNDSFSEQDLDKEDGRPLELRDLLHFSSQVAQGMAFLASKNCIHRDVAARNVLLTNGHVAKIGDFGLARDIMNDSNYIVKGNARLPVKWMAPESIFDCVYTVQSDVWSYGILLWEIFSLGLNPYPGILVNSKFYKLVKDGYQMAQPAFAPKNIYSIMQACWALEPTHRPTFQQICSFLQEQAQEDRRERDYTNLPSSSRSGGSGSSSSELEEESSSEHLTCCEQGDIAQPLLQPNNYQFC
Chain of Receptor-type tyrosine-protein kinase FLT3 (P36888 whole entry, the tested form may be a part): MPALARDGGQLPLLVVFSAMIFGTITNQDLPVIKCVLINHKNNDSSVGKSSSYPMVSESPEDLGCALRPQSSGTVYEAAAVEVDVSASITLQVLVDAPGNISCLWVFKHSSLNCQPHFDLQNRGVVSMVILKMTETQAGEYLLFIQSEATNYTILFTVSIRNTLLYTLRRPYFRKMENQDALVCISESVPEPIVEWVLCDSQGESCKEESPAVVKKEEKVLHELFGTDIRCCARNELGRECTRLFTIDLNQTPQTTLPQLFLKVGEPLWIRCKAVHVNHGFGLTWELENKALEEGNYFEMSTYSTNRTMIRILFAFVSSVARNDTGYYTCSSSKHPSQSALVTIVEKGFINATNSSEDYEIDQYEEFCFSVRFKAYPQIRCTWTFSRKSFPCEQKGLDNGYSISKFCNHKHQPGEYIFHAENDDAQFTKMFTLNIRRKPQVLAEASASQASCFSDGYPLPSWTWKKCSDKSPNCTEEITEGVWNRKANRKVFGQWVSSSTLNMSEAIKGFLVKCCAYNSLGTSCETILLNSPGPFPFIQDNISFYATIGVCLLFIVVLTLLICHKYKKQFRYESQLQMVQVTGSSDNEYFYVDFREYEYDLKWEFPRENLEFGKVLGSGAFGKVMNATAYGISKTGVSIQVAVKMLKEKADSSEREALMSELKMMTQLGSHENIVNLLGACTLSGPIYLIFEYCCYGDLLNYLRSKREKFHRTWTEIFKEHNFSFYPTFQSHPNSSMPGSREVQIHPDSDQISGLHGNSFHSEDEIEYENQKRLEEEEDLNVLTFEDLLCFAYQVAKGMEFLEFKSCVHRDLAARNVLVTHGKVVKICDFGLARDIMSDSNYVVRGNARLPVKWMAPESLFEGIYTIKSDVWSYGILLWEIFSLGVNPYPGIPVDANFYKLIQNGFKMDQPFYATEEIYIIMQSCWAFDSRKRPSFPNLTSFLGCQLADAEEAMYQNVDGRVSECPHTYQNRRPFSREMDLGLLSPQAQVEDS

On to `CCC(=O)N1CC[C@H](N2C(=O)N(c3cc(OC)ccc3Cl)Cc3cnc(Nc4ccc(N5CCN(C6COC6)CC5)c(C)c4)nc32)C1`, for which the values for the IC50 in [1], in [2] and in [3] were 3 nM, 37 nM and 40.2 nM, respectively. The “CL(app)” value with Rattus norvegicus came to 28.8 mL/min/kg. Moreover, the inhibition in data set [4] is > 90%; in [5], 50%; in data set [6] it was 50%. Further, in the data set with RAW264.7 [7], the Activity result is “Dose-dependent effect”. For the same compound, the inhibition at 0.016 µM with RAW264.7 [8] is 63.4%. The Ratio IC50 in the data set listed under Homo sapiens [9], in the data set filed under Homo sapiens [10] and in the data set listed under Homo sapiens [11] was 10 to 35 throughout.
